Only some compounds are listed: those with a hit (about 4.9% of all), similar ones and a draw of the others.
NF-kB expr up: NF-kB expression increase, human neuronal cells; actives 1.6% (n = 190,000); NF-kB reporter expression; active compounds read high; fold change at 12.5 µM; in the data active = fold change above about 3.3
STAT1 inh: reduces IFN-gamma driven STAT1 reporter signal; AID 920; actives 0.35% (n = 200,000); NIH 3T3 STAT1-luciferase reporter, luminescence; inhibition, % at 5.5 µM;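 active = inhibition above a set limit, the mean inhibition across all tested compounds plus 3 SD, cut at about 34% in these data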;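 note: 0% = IFN-gamma with DMSO and 100% = IFN-gamma with 300 µM nifuroxazide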
APP 5'UTR act: activates APP 5'UTR luciferase reporter | SH-SY5Y APP 5'UTR luciferase reporter, luminescence; zero percent = DMSO vehicle wells | activation, % at 2 µM | actives 1% (n = 190,000) | AID 1276;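 active = activation above a set limit, based on mean plus 3 SD of controls, cut at about 140% in these data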
STAT1 act: activators of IFN-gamma induced STAT1 signaling; NIH 3T3 STAT1-luciferase reporter, luminescence; 100% = IFN-gamma alone, no compound; activation (% of control), % at 5.5 µM; actives 2.6% (n = 200,000); AID 932;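 active = activation above the screen-wide mean activation plus 3 SD, cut at about 130% in these data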;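 note: raw ratio to IFN-gamma control signal so 100% means no change and 0% no light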
STAT3 act: increases IL-6 driven STAT3 reporter signal | U3A cells, IL-6 STAT3-luciferase reporter, luminescence; 100% = signal with IL-6 EC80 alone | activation (% of control), % at 5.6 µM | actives 0.91% (n = 190,000);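 active = activation above the screen-wide mean of compound activation plus 3 SD, cut at about 130% in these data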;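 note: 0% = background luminescence of wells with medium and substrate only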
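Material: STAT3-luciferase reporter U3A cells. Controls: IL-6-treated wells, 100% activation. Read-out: % activation versus median of IL-6-stimulated wells. Probe or stimulus: IL-6 stimulus at 33 ng/mL final. Timing: compound 1 h, then IL-6 6 h at 37 °C. Signal: reporter luminescence signal.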
STAT3 blocker: inhibitors of IL-6 induced STAT3 signaling; U3A cells, IL-6 STAT3-luciferase reporter, luminescence; host cell line lacks STAT1; AID 862; inhibition, % at 5.5 µM; actives 0.89% (n = 190,000);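 active = inhibition above the mean inhibition across all screened compounds plus 3 SD, cut at about 44% in these data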;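 note: 0% = DMSO only wells and 100% = 100 µM nifuroxazide control wells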
An asterisk follows results filed as active; nt = no result shown.

SMILES	NF-kB expr up	STAT1 inh	APP 5'UTR act	STAT1 act	STAT3 act	STAT3 blocker
Cc1ccc(C(=O)c2cc([N+](=O)[O-])ccc2N2CCOCC2)cc1	2.11	3.4	-93.2	97.0	95.0	5.3
c1ccc(-c2cnnc(N3CCCCC3)n2)cc1	1.13	-46.2	112.8	142.0*	107.9	-1.6
COc1cccc2[nH]c3c(N4CCN(Cc5ccc6c(c5)OCO6)CC4)ncnc3c12	0.51	-4.0	-3.7	103.7	87.7	18.3
CCc1nnc(NC(=O)CSc2ncnc3c2cnn3-c2ccc(OC)cc2)s1	1.18	10.7	0.0	90.4	96.8	11.4
CC(C)CNC(=O)NC1(C(F)(F)F)Oc2ccccc2O1	3.17	-19.1	3.3	116.5	105.9	-3.5
CC(C)NC(=O)c1cc2c(s1)CCCC2	1.14	4.7	-1.0	95.7	100.1	3.3
Cc1ccc(SCC(=O)Nc2ccc(-c3nc4ccccc4[nH]3)cc2)cc1	1.43	-36.2	7.5	132.2*	101.0	-0.8
COc1ccc(C2C(C(=O)c3ccco3)=C(O)C(=O)N2c2nnc(C)s2)cc1 (stereo not given)	1.08	1.4	32.5	99.2	99.0	3.5
Cc1cccc(N(CC(=O)NC2CCCCC2)C(=O)Cn2nnc(-c3ccc(C)o3)n2)c1	0.91	-5.9	3.1	102.3	96.0	9.5
CCc1nnc(NC(=O)CN2C(=O)/C(=C/c3cc(OC)c(OC)c(OC)c3)SC2=S)s1	0.96	-3.4	-23.8	103.0	98.0	5.0
N#Cc1ccsc1NC(=O)CSc1ncn[nH]1	1.22	-6.9	-27.8	108.7	96.0	7.7
CCOc1ccc(-c2cc(C(=O)O)c3ccccc3n2)c(OCC)c1	1.08	-4.4	-0.6	104.0	135.0*	-37.6
N/C(=N/OC(=O)c1ccccc1Cl)c1nonc1N	4.89*	-10.7	19.2	110.0	92.4	13.3
Cc1ccccc1C(=O)N/N=C/c1ccccn1	1.69	-41.0	31.4	136.2*	104.6	-1.3
COc1ccc(NC(=O)OCCn2c([N+](=O)[O-])cnc2C)cc1	1.15	-1.3	-0.6	101.2	100.0	-1.0
Cc1nc(C)c(CC(=O)N2CCc3c([nH]c4ccccc34)C2c2ccccn2)s1 (stereo not given)	nt	6.1	9.3	92.9	95.6	10.0
Cc1nnc(SCc2cnc(-c3ccc(C(C)C)cc3)s2)n1C	5.69*	37.0*	151.5*	66.2	50.4	65.2*
CC(C)CC(=O)Nc1ccc(-c2nnn(CC(=O)NCc3ccco3)n2)cc1	1.7	-33.1	63.5	129.1*	117.5	-11.5
CC1CCCC(C)N1C(=O)CSc1nnc(-c2cccs2)o1 (stereo not given)	2.69	-51.2	98.5	147.2*	101.2	2.5
CCn1ccc(C(=O)Nc2ccc(Cl)cn2)n1	2.82	-34.4	nt	131.1*	95.0	14.6
Cc1ccc(/C=N/NC(=O)c2ccoc2C)s1	2.28	-43.8	78.7	139.2*	109.1	-10.1
O=C(Nc1ccon1)c1cc2c(s1)CCCC2	5.6*	-35.9	163.8*	133.1*	85.0	22.6
COc1ccc2c(c1)CCC/C2=N/OC(=O)c1ccccc1OC	1.17	0.8	9.9	97.8	86.4	19.7
Cc1ccc(/C=N/NC(=O)c2ccc(Br)o2)s1	2.05	-8.6	41.8	107.7	109.5	-14.4
Cc1csc(Sc2ccc(S(=O)(=O)N3CCCC3)cn2)n1	1.29	2.8	-11.3	97.2	101.5	0.1
SMILES	NF-kB expr up	STAT1 inh	APP 5'UTR act	STAT1 act	STAT3 act	STAT3 blocker
CCOC(=O)c1c(C)nc2sc3c(=O)n(-c4ccc(C(C)=O)cc4)cnc3c2c1-c1ccc(OC)cc1	0.57	3.6	7.3	96.8	100.5	4.2
O=c1[nH]c2ccc(Cl)cc2c(-c2ccccc2)c1SC(=S)N1CCCCC1	1.08	1.2	-4.4	98.8	104.5	-0.6
O=S(=O)(Nc1ccc(-c2nc3cccnc3s2)cc1)c1ccc(Cl)s1	1.61	-34.6	76.6	131.4*	111.0	-4.2
N#CC1(c2ccc(NC(=O)c3ccccc3)cc2)CCCC1	2.96	-52.7	108.4	147.2*	101.4	6.1
COc1cc(NC(=O)CSc2nc3ccccc3cc2C)c(C(=O)O)cc1OC	8.72*	0.8	5.2	99.3	98.5	-0.8
CCCCCOC(=O)c1[nH]c2c(c1C)C(=O)CC(c1ccco1)C2 (stereo not given)	5.16*	-2.0	-95.3	101.8	121.1	-24.7
